Results collected from several papers.
Protocols differ between the studies behind these lines.
Target: Serine/threonine-protein kinase 16 (STK16, Homo sapiens, UniProt O75716)

| Structure (SMILES) | test | conditions | measurement | result |
| --- | --- | --- | --- | --- |
| Cc1ccc(C(=O)Nc2ccc(CN3CCN(C)CC3)c(C(F)(F)F)c2)cc1C#Cc1cnc2cccnn12 | enzyme activity, inhibitor | 23.5 nM | remaining activity | 94% |
| FC(F)(F)Oc1cccc(-c2cnc3ccc(-c4ccncc4)nn23)c1 | enzyme activity, inhibitor, radiometric | 1 µM | activity vs control | 120% |
| O=C1NC(=O)c2cc(Nc3ccc(F)cc3)c(Nc3ccc(F)cc3)cc21 | cell-free assay | 0.5 µM | remaining signal | 85.8% |
| O=C(Nc1cnn(-c2csc(C(=O)NC3COC3)c2)c1)Nc1ccccc1Cl | enzyme activity, inhibitor | 5 µM | remaining activity | 98.6% |
| CNC(=O)c1cc(Oc2ccc(NC(=O)Nc3ccc(Cl)c(C(F)(F)F)c3)cc2)ccn1 | cell-free assay | 0.5 µM | remaining signal | 105% |
| CN(C(=O)c1ccccc1)c1cc(N(C)c2ccc3c(c2)CCc2ccc(C(=O)NCCN4CCOCC4)cc2C3=O)ccc1F | cell-free assay, competition with immobilised ligand | 1 µM | remaining binding | 93% |
| Cc1sc(C(=O)NC2COC2)cc1-n1cc(NC(=O)Nc2c(F)cccc2Cl)cn1 | enzyme activity, inhibitor | 10 µM | remaining activity | 94.4% |
| COc1cc(Nc2cnc(C#N)c(O[C@H](C)CN(C)C)n2)ncc1-c1cnn(C)c1 | enzyme activity, inhibitor, radiometric | 1 µM | remaining activity | 91% |
| Cn1cnc(Br)c1C1=CN(c2ncnc3[nH]cnc23)CCS1 | enzyme activity, inhibitor, radiometric | 50 nM | inhibition | 38.5% |
| CS(=O)(=O)N1CCCC(NC(=O)[C@H](CCC2CCCCC2)NC(=O)c2ccc(CNc3ncnc4c3nnn4-c3ccccc3)cc2)C1 (stereo partly shown) | cell-free assay, competition with immobilised ligand | 0.1 µM | remaining binding | 100% |
| Cn1cncc1C1=CN(c2ncnc3[nH]cnc23)CCS1 | enzyme activity, inhibitor, radiometric | 50 nM | inhibition | 22% |
| Nc1cnc(N2CCc3cc(S(=O)(=O)Nc4c(F)cc(Cl)cc4F)cc(N4CCCC4=O)c32)nc1 | cell-free assay, competition with immobilised ligand | 1 µM | remaining binding | 100% |
| COc1cc(/C=C/C(=O)CC(=O)/C=C/c2ccc(O)c(OC)c2)ccc1O | enzyme activity, inhibitor | 1 µM | activity vs control | 91% |
| COc1cc(-c2cc(-c3ccc(N4CCNCC4)cc3)cnc2C)cc(OC)c1OC | enzyme activity, inhibitor | 0.1 µM | inhibition | 4% |
| Nc1ncnc2occ(-c3ccc(NC(=O)Nc4cc(C(F)(F)F)ccc4F)cc3)c12 | cell-free assay, inhibitor | 20 µM | remaining signal | 84% |
| CN(C)C(=O)Cn1cc(-c2nc(C3(c4ccc(-c5cnc(N)nc5)cc4)CC3)no2)cn1 | cell-free assay, competition with immobilised ligand | 1 µM | remaining binding | 100% |
| CCCCNc1ncc2c(-c3ccc(F)cc3)nn(C[C@H]3CC[C@H](N)CC3)c2n1 | target engagement in cells, inhibitor, chemoproteomics | 20 mM | inhibition | 56.4% |
| Oc1cccc(-c2nc(N3CCOCC3)c3oc4ncccc4c3n2)c1 | cell-free assay | 0.5 µM | remaining signal | 91.7% |
| CN([C@@H]1CCc2c(CC(=O)O)c3cc(S(C)(=O)=O)ccc3n2C1)S(=O)(=O)c1ccc(F)cc1 | cell-free assay, competition with immobilised ligand | 1 µM | remaining binding | 95% |
